ChEMBL document CHEMBL1140086, “Targeting the ribose and phosphate binding site of p38 mitogen-activated protein (MAP) kinase: synthesis and biological testing of 2-alkylsulfanyl-, 4(5)-aryl-, 5(4)-heteroaryl-substituted imidazoles” (J Med Chem, 2008)

Key:
[1] = target: Mitogen-activated protein kinase 14 (Homo sapiens, UniProt Q16539); assay: Inhibition of p38alpha
Blood = assay: Inhibition of LPS-stimulated TNFalpha release in human whole blood by ELISA; format: functional, tissue-based
Summary of the method: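 Fresh human whole blood diluted with FBS; compound dilutions added, 15 min preincubation (5% CO2), then LPS stimulation; basal wells received DPBS-gentamicin. […] Tests in duplicate except where otherwise stated.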

Sequence of Mitogen-activated protein kinase 14 (Q16539 whole entry): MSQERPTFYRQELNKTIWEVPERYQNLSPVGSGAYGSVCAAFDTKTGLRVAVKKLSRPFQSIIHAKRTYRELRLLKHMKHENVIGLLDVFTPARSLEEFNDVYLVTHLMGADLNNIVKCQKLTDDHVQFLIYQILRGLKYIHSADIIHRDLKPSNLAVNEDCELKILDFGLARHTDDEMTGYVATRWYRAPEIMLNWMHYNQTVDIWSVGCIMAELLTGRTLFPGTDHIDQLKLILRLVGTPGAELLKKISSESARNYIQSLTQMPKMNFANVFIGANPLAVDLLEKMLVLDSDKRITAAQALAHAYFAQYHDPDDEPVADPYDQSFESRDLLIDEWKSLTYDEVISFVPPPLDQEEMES

Row | SMILES | IC50 [1] [nM] | IC50 (Blood) [nM]
1 | CNc1cc(-c2[nH]c(SCC(O)CO)nc2-c2ccc(F)cc2)ccn1 (stereo not given) | 102 | 5720
2 | CSc1nc(-c2ccc(F)cc2)c(-c2ccnc(NC3CCOCC3)c2)[nH]1 | – | 201
3 | CC(C)C(C)Nc1cc(-c2[nH]c(SC[C@@H](O)CO)nc2-c2ccc(F)cc2)ccn1 (stereo not given in full) | 10 | 139
4 | Cn1c(SCC(O)CO)nc(-c2ccc(F)cc2)c1-c1ccncc1 (stereo not given) | 1220 | –
5 | OCC(O)CSc1nc(-c2ccc(F)cc2)c(-c2ccncc2)[nH]1 (stereo not given) | 392 | 3380
6 | CC(Nc1cc(-c2[nH]c(SCC(O)CO)nc2-c2ccc(F)cc2)ccn1)c1ccccc1 (stereo not given) | 41 | 936
7 | CCOP(=O)(CSc1nc(-c2ccc(F)cc2)c(-c2ccnc(NC(C)c3ccccc3)c2)[nH]1)OCC (stereo not given) | – | 19400
8 | CC(C)C(C)Nc1cc(-c2[nH]c(SCCO)nc2-c2ccc(F)cc2)ccn1 (stereo not given) | 11 | 37
9 | OCC(O)CSc1nc(-c2ccc(F)cc2)c(-c2ccnc(NC3CCOCC3)c2)[nH]1 (stereo not given) | 3 | 131
10 | OCC(O)CSc1nc(-c2ccc(F)cc2)c(-c2ccnc(NCc3ccccc3)c2)[nH]1 (stereo not given) | – | 2670
11 | CC(C)Nc1cc(-c2[nH]c(SCCO)nc2-c2ccc(F)cc2)ccn1 | – | 129
12 | CC(C)CNc1cc(-c2[nH]c(SCC(O)CO)nc2-c2ccc(F)cc2)ccn1 (stereo not given) | – | 168
13 | OCCCSc1nc(-c2ccc(F)cc2)c(-c2ccncc2)[nH]1 | 215 | 6690
14 | COC(=O)CSc1nc(-c2ccc(F)cc2)c(-c2ccncc2)[nH]1 | 158 | 31900
15 | CC(C)C(C)Nc1cc(-c2[nH]c(SCC(O)CO)nc2-c2ccc(F)cc2)ccn1 (stereo not given) | 15 | 183
16 | COC(=O)CSc1nc(-c2ccc(F)cc2)c(-c2ccnc(NC(C)C)c2)[nH]1 | 4 | 12800
17 | CCNc1cc(-c2[nH]c(SCC(O)CO)nc2-c2ccc(F)cc2)ccn1 (stereo not given) | 27 | 777
18 | CC(C)Nc1cc(-c2[nH]c(SCC(O)CO)nc2-c2ccc(F)cc2)ccn1 (stereo not given) | 3 | 126
19 | COC(=O)CSc1nc(-c2ccc(F)cc2)c(-c2ccnc(NC(C)c3ccccc3)c2)[nH]1 (stereo not given) | 36 | 45500
20 | CCOC(=O)C(Sc1nc(-c2ccc(F)cc2)c(-c2ccncc2)[nH]1)C(=O)OCC | 2240 | 25400
21 | OCCSc1nc(-c2ccc(F)cc2)c(-c2ccnc(NC3CCOCC3)c2)[nH]1 | 2 | 80

More lines, in order of falling IC50 (Blood), values ahead:

Row | IC50 [1] [nM] | IC50 (Blood) [nM] | SMILES
22 | 37 | 65700 | CC(Nc1cc(-c2[nH]c(SCC(=O)O)nc2-c2ccc(F)cc2)ccn1)c1ccccc1 (stereo not given)
23 | 487 | 31900 | COC(=O)CCCSc1nc(-c2ccc(F)cc2)c(-c2ccncc2)[nH]1
24 | 19 | 8940 | COC(=O)CSc1nc(-c2ccc(F)cc2)c(-c2ccnc(NC(C)C(C)C)c2)[nH]1 (stereo not given)
25 | 184 | 4210 | OCCSc1nc(-c2ccc(F)cc2)c(-c2ccncc2)[nH]1
26 | 6 | 180 | CC(C)Nc1cc(-c2[nH]c(SC[C@H](O)CO)nc2-c2ccc(F)cc2)ccn1
27 | 18 | 167 | CC(C)C(C)Nc1cc(-c2[nH]c(SC[C@H](O)CO)nc2-c2ccc(F)cc2)ccn1 (stereo not given in full)
28 | – | 157 | OCCSc1nc(-c2ccc(F)cc2)c(-c2ccnc(N[C@H]3CC[C@H](O)CC3)c2)[nH]1
29 | 5 | 156 | CCC(C)Nc1cc(-c2[nH]c(SCC(O)CO)nc2-c2ccc(F)cc2)ccn1 (stereo not given)
30 | 12 | 145 | CC(C)C(C)Nc1cc(-c2[nH]c(SCCCO)nc2-c2ccc(F)cc2)ccn1 (stereo not given)
31 | 3 | 123 | CC(C)Nc1cc(-c2[nH]c(SC[C@@H](O)CO)nc2-c2ccc(F)cc2)ccn1
